Measurements from ChEMBL document CHEMBL4732181, “Pyrazolo[3,4-d]pyrimidine-based dual EGFR T790M/HER2 inhibitors: Design, synthesis, structure-activity relationship and biological activity as potential antitumor and anticonvulsant agents” (Eur J Med Chem, 2021).
Activity calls are given as the source filed them. The calls are words filed in the database; no cut-off is given here.

Columns and labels:
WI-38 = assay: Cytotoxicity against human WI-38 cells assessed as reduction in cell viability after 48 hrs by MTT assay; type: cell-based; details: WI-38, 48 h
Method in brief: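 Cells from ATCC grown in DMEM with 10% FBS, insulin and 1% penicillin-streptomycin. Plated at 1.2-1.8 × 10,000 cells/well for 24 h, then exposed to compounds in DMSO vehicle for 48 h. MTT 0.5 mg/ml added for 2 h; absorbance read at 570 nm. Experiments run in triplicate.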

MCF7 [1] = assay: Induction of cell cycle arrest in human MCF7 cells assessed as cell accumulation at pre-G1 phase at IC50 concentration after 24 hrs by propidium iodide staining based flow cytometric analysis (reference value: 1.49%); type: functional
MCF7 [2] = assay: Induction of cell cycle arrest in human MCF7 cells assessed as cell accumulation at G1 phase at IC50 concentration after 24 hrs by propidium iodide staining based flow cytometric analysis (reference value: 53.77%); type: functional
MCF7 [3] = assay: Induction of cell cycle arrest in human MCF7 cells assessed as cell accumulation at S phase at IC50 concentration after 24 hrs by propidium iodide staining based flow cytometric analysis (reference value: 42.34%); type: functional
MCF7 [4] = assay: Induction of cell cycle arrest in human MCF7 cells assessed as cell accumulation at G2/M phase at IC50 concentration after 24 hrs by propidium iodide staining based flow cytometric analysis (reference value: 3.89%); type: functional
MCF7 [5] = assay: Induction of cell cycle arrest in human MCF7 cells assessed as cell increase in accumulation at G2/M phase at IC50 concentration after 24 hrs by propidium iodide staining based flow cytometric analysis; type: functional
MCF7 [6] = assay: Induction of apoptosis in human MCF7 cells assessed as increase in early apoptotic cells at IC50 concentration after 24 hrs by annexin-V-FITC/PI staining based flow cytometric analysis; type: functional
MCF7 [7] = assay: Induction of apoptosis in human MCF7 cells assessed as increase in late apoptotic cells at IC50 concentration after 24 hrs by annexin-V-FITC/PI staining based flow cytometric analysis; type: functional
MCF7 [8] = assay: Induction of apoptosis in human MCF7 cells assessed as increase in caspace-3 protein expression at IC50 concentration after 24 hrs by ELISA; type: functional
Method in brief: (§1)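 Cells treated at IC50 for 24 h and lysed in cell extraction buffer. Lysate diluted in standard diluent buffer and human caspase-3, -7, -9, Bax and Bcl-2 quantified by immunoassay kit (pg/mL). Fold change calculated against untreated control cells.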

MCF7 [9] = assay: Induction of apoptosis in human MCF7 cells assessed as increase in caspace-7 protein expression at IC50 concentration after 24 hrs by ELISA; type: functional; method in brief: as §1
MCF7 [10] = assay: Induction of apoptosis in human MCF7 cells assessed as increase in caspace-9 protein expression at IC50 concentration after 24 hrs by ELISA; type: functional; method in brief: as §1
MCF7 [11] = assay: Induction of apoptosis in human MCF7 cells assessed as increase in Bax protein expression at IC50 concentration after 24 hrs by ELISA; type: functional; method in brief: as §1
MCF7 [12] = assay: Induction of apoptosis in human MCF7 cells assessed as decrease in Bcl-2 protein expression at IC50 concentration after 24 hrs by ELISA; type: functional; method in brief: as §1
MCF7 [13] = assay: Induction of apoptosis in human MCF7 cells assessed as increase in Bax/Bcl-2 ratio at IC50 concentration after 24 hrs by ELISA; type: functional, cell-based; method in brief: as §1
[14] = biological target: T1, Receptor tyrosine-protein kinase erbB-2 (Homo sapiens, UniProt P04626); assay: Inhibition of HER2 (unknown origin) at 10 uM relative to control
Method in brief: (§2)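 Cell-free immunoassay kit measuring EGFR T790M/HER2 kinase inhibition. Percent inhibition screened at 10 µM. IC50 obtained from four concentrations (0.01-10 µM) by fitting E(%) = Emax/(1+[I]/ID50) to a dose-response curve. Mean of two independent replicates.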

[15] = biological target: Epidermal growth factor receptor (Homo sapiens, UniProt P00533, T790M); assay: Inhibition of EGFR T790M mutant (unknown origin)
[16] = biological target: T1, Receptor tyrosine-protein kinase erbB-2; assay: Inhibition of HER2 (unknown origin); method in brief: as §2
Mus musculus [17] = assay: Anticonvulsant activity against mouse model of LiCa/pilocarpine-induced status epilepticus assessed as mean power frequency at 20 mg/kg, po for 10 days by EEG method relative to control; type: functional; details: time 10 day
Method in brief: (§3)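 Male mice (20-30 g), five per group, dosed orally once daily for 10 days. Status epilepticus was then induced with LiCa (3 mEq/kg i.p.), atropine sulfate (1 mg/kg i.p.) 30 min before pilocarpine, and pilocarpine HCl (300 mg/kg i.p.) 2 h after LiCa. Normal controls received oral distilled water. Comparators were untreated SE, phenytoin and lamotrigine. One-way ANOVA with Tukey post-hoc; mean ± SD.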

Mus musculus [18] = assay: Anticonvulsant activity against mouse model of LiCa/pilocarpine-induced status epilepticus assessed as spectral edge frequency at 20 mg/kg, po for 10 days by EEG method relative to control; type: functional; details: time 10 day; method in brief: as §3
Mus musculus [19] = assay: Anticonvulsant activity against mouse model of LiCa/pilocarpine-induced status epilepticus assessed as total power at 20 mg/kg, po for 10 days by EEG method relative to control; type: functional; details: time 10 day; method in brief: as §3
Mus musculus [20] = assay: Anticonvulsant activity against mouse model of LiCa/pilocarpine-induced status epilepticus assessed as amplitude at 20 mg/kg, po for 10 days by EEG method relative to control; type: functional; details: time 10 day; method in brief: as §3
Mus musculus [21] = assay: Anticonvulsant activity against mouse model of LiCa/pilocarpine-induced status epilepticus assessed as amplitude density at 20 mg/kg, po for 10 days by EEG method relative to control; type: functional; details: time 10 day; method in brief: as §3
Mus musculus [22] = assay: Anticonvulsant activity against mouse model of LiCa/pilocarpine-induced status epilepticus assessed as power pV2 at 20 mg/kg, po for 10 days by EEG method relative to control; type: functional; details: time 10 day; method in brief: as §3
Mus musculus [23] = assay: Anticonvulsant activity against mouse model of LiCa/pilocarpine-induced status epilepticus assessed as total power density at 20 mg/kg, po for 10 days by EEG method relative to control; type: functional; details: time 10 day; method in brief: as §3
Mus musculus [24] = assay: Anticonvulsant activity against mouse model of LiCa/pilocarpine-induced status epilepticus assessed as delta at 20 mg/kg, po for 10 days by EEG method relative to control; type: functional; details: time 10 day; method in brief: as §3
Mus musculus [25] = assay: Anticonvulsant activity against mouse model of LiCa/pilocarpine-induced status epilepticus assessed as theta at 20 mg/kg, po for 10 days by EEG method relative to control; type: functional; details: time 10 day; method in brief: as §3
Mus musculus [26] = assay: Anticonvulsant activity against mouse model of LiCa/pilocarpine-induced status epilepticus assessed as alpha at 20 mg/kg, po for 10 days by EEG method relative to control; type: functional; details: time 10 day; method in brief: as §3
Mus musculus [27] = assay: Anticonvulsant activity against mouse model of LiCa/pilocarpine-induced status epilepticus assessed as MDA level in brain at 20 mg/kg, po for 10 days by calorimetric method relative to control; type: functional; details: time 10 day; method in brief: as §3
Mus musculus [28] = assay: Anticonvulsant activity against mouse model of LiCa/pilocarpine-induced status epilepticus assessed as GSH level in brain at 20 mg/kg, po for 10 days by calorimetric method relative to control; type: functional; details: time 10 day; method in brief: as §3
Mus musculus [29] = assay: Anticonvulsant activity against mouse model of LiCa/pilocarpine-induced status epilepticus assessed as GABA level in brain at 20 mg/kg, po for 10 days by ELISA relative to control; type: functional; details: time 10 day; method in brief: as §3
Mus musculus [30] = assay: Anticonvulsant activity against mouse model of LiCa/pilocarpine-induced status epilepticus assessed as Glutamate level in brain at 20 mg/kg, po for 10 days by ELISA relative to control; type: functional; details: time 10 day; method in brief: as §3
MCF7 [31] = assay: Induction of apoptosis in human MCF7 cells assessed as late apoptotic cells at IC50 concentration after 24 hrs by annexin-V-FITC/PI staining based flow cytometric analysis (reference value: 0.47%)
MCF7 [32] = assay: Induction of apoptosis in human MCF7 cells assessed as early apoptotic cells at IC50 concentration after 24 hrs by annexin-V-FITC/PI staining based flow cytometric analysis (reference value: 0.84%)

T1 sequence (P04626 whole entry): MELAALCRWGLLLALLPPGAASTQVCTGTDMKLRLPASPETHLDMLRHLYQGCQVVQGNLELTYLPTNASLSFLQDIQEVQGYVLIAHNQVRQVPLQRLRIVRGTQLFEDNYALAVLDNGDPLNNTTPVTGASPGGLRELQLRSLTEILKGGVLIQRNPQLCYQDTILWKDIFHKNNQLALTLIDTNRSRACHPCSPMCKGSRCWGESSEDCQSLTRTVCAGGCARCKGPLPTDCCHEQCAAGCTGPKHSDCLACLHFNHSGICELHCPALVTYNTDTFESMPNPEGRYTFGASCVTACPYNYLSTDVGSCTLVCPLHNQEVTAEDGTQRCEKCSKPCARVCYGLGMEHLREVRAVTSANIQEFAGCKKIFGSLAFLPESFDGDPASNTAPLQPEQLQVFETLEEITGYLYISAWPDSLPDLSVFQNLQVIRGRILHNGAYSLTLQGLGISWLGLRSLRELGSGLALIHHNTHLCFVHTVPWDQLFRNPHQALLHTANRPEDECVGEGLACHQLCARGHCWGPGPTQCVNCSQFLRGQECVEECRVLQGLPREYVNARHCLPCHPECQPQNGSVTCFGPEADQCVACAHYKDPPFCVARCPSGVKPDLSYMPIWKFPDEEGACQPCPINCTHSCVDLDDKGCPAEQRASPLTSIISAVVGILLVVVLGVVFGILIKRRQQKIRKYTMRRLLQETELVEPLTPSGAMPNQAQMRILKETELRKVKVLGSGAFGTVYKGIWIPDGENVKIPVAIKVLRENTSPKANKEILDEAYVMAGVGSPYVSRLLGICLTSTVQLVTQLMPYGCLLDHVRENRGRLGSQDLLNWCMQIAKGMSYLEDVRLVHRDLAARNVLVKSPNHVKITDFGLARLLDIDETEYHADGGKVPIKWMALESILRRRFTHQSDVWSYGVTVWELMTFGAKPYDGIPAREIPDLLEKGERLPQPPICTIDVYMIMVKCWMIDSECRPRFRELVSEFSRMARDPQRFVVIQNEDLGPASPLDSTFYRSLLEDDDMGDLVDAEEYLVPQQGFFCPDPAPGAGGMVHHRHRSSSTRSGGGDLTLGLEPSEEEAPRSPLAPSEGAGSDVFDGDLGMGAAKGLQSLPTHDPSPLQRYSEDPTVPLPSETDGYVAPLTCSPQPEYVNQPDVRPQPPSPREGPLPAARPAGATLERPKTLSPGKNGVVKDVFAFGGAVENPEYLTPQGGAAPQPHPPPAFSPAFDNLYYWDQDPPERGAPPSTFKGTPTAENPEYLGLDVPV
Chain of Epidermal growth factor receptor (P00533 25-1210 T790M limits assumed): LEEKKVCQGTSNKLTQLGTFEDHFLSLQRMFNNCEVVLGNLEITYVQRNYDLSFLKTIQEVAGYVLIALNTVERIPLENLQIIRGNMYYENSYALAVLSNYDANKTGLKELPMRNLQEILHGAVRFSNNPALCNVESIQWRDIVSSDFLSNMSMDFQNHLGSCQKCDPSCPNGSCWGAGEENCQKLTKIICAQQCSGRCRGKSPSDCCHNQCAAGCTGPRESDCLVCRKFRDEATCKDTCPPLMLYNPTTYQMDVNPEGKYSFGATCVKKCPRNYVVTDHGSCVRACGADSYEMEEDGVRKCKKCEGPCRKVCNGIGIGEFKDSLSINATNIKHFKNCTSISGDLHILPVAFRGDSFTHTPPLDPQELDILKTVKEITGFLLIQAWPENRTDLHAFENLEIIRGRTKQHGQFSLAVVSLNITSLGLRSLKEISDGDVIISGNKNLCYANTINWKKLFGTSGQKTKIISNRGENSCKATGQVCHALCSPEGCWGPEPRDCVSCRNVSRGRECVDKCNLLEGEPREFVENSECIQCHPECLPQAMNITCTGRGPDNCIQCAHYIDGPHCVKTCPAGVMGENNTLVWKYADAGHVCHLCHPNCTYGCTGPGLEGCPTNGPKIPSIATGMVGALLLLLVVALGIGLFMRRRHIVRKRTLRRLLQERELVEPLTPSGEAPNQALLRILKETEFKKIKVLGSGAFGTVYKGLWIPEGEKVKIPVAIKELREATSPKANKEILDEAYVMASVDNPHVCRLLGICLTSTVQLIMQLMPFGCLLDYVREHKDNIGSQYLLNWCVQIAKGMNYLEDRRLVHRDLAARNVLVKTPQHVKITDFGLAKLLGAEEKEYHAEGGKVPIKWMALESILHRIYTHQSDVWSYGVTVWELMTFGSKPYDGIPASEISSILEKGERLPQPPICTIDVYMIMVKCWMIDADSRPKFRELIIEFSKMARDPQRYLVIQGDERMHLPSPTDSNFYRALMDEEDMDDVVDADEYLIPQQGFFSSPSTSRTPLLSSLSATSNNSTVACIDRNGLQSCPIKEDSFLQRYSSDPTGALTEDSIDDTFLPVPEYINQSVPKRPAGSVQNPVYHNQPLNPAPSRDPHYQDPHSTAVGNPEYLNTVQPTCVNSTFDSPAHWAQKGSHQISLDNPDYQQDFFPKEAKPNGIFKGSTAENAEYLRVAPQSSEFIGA

With `COc1ccc(/C=C2/N=C(c3ccc(Cl)cc3)N(C(=O)Cc3nc4c(c(C)nn4-c4ccccc4)c(=O)[nH]3)NC2=O)cc1` the IC50 (WI-38) was 54.9 nM, the Activity (MCF7 [1]) was 22.12% and the Activity (MCF7 [2]) was 25.09%. For the same molecule, the Activity (MCF7 [3]) was 28.34%, the Activity (MCF7 [4]) was 46.57% and the “fold change (FC)” value (MCF7 [5]) was 11.97. The fold change (FC) (MCF7 [6]) was 5.6, the fold change (FC) (MCF7 [7]) was 29.5 and the “fold change (FC)” value (MCF7 [8]) was 12. For the same molecule, the “fold change (FC)” value (MCF7 [9]) was 7.9, the “fold change (FC)” value (MCF7 [10]) was 22.9 and the “fold change (FC)” value (MCF7 [11]) was 5.6. For the same molecule, the “fold change (FC)” value (MCF7 [12]) was 3.4, the Activity (MCF7 [13]) was “Active” and the inhibition [14] was 86.7%. It also gave an IC50 [15] of 227 nM, an IC50 [16] of 866 nM and an Activity (Mus musculus [17]) of -28.59%. The Activity (Mus musculus [18]) was -20.21%, the Activity (Mus musculus [19]) was 13.12% and the Activity (Mus musculus [20]) was 47.56%. It also gave an Activity (Mus musculus [21]) of 67.48%, an Activity (Mus musculus [22]) of 132.38% and an Activity (Mus musculus [23]) of 174.78%. It also gave an Activity (Mus musculus [24]) of 258.15%, an Activity (Mus musculus [25]) of 55.17% and an Activity (Mus musculus [26]) of 28.04%. The Activity (Mus musculus [27]) was -50%, the Activity (Mus musculus [28]) was 179.51% and the Activity (Mus musculus [29]) was 71.54%. The Activity (Mus musculus [30]) was -36.07%, the Activity (MCF7 [31]) was 13.9% and the Activity (MCF7 [32]) was 4.98%.
